Results from article PMC3573810 (Drug Design, Development and Therapy, 2013).

Key:
[1] = test system: Salmonella typhimurium TA1535; type: cell-based; conditions: NaN3 1 μg/plate alone, no bichalcophene
Method in brief: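 Overnight S. typhimurium TA1535 diluted 10−7, shaken 30 min at 37°C in phosphate buffer with NaN3 (1 μg/plate) plus test compound (10 and 20 μM, or 5 and 10 μM for two compounds) or NaN3 alone. Colonies counted on triplicate plates after 24 h and compared with untreated bacteria. ANOVA with Fisher's PLSD, P<0.05.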

[2] = test system: Salmonella typhimurium TA1535; test: Antimutagenicity assay against sodium azide; type: cell-based
Method in brief: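 S. typhimurium TA1535 exposed at 37°C for 30 min to test compound (10 and 20 μM, or 5 and 10 μM for two compounds) and NaN3 (1 μg/plate). Pre-exposure adds NaN3 after the 30 min compound step; co-exposure combines all three together. Plated on minimal glucose agar; revertants counted after 48 h, triplicate. Mutant frequency = mutant colonies/viable colonies.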

[N-]=[N+]=[N-].[Na+] [NaN3, sodium azide]
Viability, % of control [1]: 105 % of control
Viability, colonies/plate [1]: 36.9 ± 4.3 colonies/plate
NaN3 mutagenicity, revertant colonies/plate ([2]; NaN3 1 μg/plate alone, spontaneous 34.3 ± 4.0): 384.7 ± 14.7 (0) revertant colonies/plate
Mutant frequency ([2]; NaN3 alone, mutant colonies (Table 6)/viable colonies (Table 3)): 10.43 (100)
